This is an account of results in ChEMBL document CHEMBL1152204, “Novel potent and highly selective human A(3) adenosine receptor antagonists belonging to the 4-amido-2-arylpyrazolo[3,4-c]quinoline series: molecular docking analysis and pharmacological studies” (Bioorg Med Chem, 2009).

The target of assay [1] is T1, Adenosine receptor A1 (Homo sapiens) (UniProt P30542).
T1 sequence (whole entry): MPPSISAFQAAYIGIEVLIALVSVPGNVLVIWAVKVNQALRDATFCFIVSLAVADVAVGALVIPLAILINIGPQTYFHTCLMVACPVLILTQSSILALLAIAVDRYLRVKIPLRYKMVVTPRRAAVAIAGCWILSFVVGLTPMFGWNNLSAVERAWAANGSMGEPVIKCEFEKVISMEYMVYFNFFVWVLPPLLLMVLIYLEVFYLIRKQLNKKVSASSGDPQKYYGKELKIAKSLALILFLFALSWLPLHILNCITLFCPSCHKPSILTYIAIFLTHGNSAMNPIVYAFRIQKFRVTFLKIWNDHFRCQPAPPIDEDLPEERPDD
Nature of the assay: Displacement of [3H]DPCPX from human adenosine A1 receptor expressed in CHO cells at 1 uM by scintillation counting. Type of assay: cell-based. In a few lines: (§1)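 hA1-CHO membranes (50 µg protein) with 1 nM [³H]DPCPX in 50 mM Tris-HCl pH 7.4, 120 min at 25 °C; nonspecific binding with 10 µM CHA. GF/B filtration. Ki from six to eight concentrations via Cheng–Prusoff (four duplicate assays); or % inhibition at 1 µM.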
On the technique in general: In a radioligand displacement assay an active substance lowers the binding of a labelled ligand.

The target in assay [2] is T2, Adenosine receptor A3 (Homo sapiens) (UniProt P0DMS8).
T2 sequence (whole entry): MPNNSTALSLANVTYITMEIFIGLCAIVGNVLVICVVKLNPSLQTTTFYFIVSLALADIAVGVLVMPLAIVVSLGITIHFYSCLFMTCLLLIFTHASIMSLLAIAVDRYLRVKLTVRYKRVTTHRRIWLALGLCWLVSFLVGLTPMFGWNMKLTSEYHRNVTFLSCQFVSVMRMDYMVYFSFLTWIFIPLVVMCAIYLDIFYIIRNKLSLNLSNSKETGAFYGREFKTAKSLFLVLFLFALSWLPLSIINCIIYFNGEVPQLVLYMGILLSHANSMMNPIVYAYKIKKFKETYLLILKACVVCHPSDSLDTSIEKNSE
Nature of the assay: (§2) Displacement of [125I]AB-MECA from human adenosine A3 receptor expressed in CHO cells by scintillation counting. Type of assay: cell-based. On the set-up: concentration or dose not given beside the values. The following applies: concentration not given here. In a few lines: (§3)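 hA3-CHO membranes (50 µg protein) with 0.5 nM [125I]AB-MECA in 50 mM Tris-HCl, 10 mM MgCl2, 1 mM EDTA, pH 7.4; six to eight ligand concentrations; 120 min at 4 °C. Nonspecific binding: 1 µM AB-MECA. GF/B filtration. Ki by Cheng–Prusoff, means of four assays in duplicate.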

The target in assay [3] is T3, Adenosine receptor A2a (Homo sapiens, UniProt P29274). Kind of assay: Displacement of [3H]ZM241385 from human adenosine A2A receptor expressed in CHO cells at 1 uM by scintillation counting. The assay is classed as cell-based. In a few lines:
(§4)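 hA2A-CHO membranes (50 µg protein) with 1 nM [³H]ZM241385 in 50 mM Tris-HCl, 10 mM MgCl2, pH 7.4; 60 min at 4 °C; nonspecific binding with 1 µM ZM241385. GF/B filtration. Ki from six to eight concentrations via Cheng–Prusoff; or % inhibition at 1 µM.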

Assay [4] concerns the target T4, Adenosine receptor A2b (Homo sapiens) (UniProt P29275).
T4 sequence (whole entry): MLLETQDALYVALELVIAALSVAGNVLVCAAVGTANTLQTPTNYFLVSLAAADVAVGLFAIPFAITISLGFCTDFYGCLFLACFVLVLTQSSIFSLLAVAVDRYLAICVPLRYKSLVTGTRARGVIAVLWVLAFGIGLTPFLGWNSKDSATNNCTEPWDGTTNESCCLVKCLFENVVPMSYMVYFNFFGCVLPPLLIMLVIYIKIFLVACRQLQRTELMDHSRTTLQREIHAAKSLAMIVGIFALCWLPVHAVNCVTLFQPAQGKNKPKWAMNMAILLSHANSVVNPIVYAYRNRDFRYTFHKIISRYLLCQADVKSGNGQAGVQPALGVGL
Kind of assay: Antagonist activity at human adenosine A2B receptor expressed in CHO cells assessed as inhibition of NECA-induced cAMP accumulation at 1 uM. The assay is classed as functional, cell-based. The gist of the method: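 Whole hA2B-CHO cells (1 × 10⁶/assay) in buffered saline, pH 7.4, with 2 IU/ml adenosine deaminase and Ro 20-1724; preincubated 10 min at 37 °C. Stimulated with 200 nM NECA; compound at 1 µM. Stopped with cold 6% TCA, ether-extracted; cAMP by [³H]cAMP competition protein binding; % inhibition reported.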

In assay [5] the target is T3, Adenosine receptor A2a. Kind of assay: Displacement of [3H]ZM241385 from human adenosine A2A receptor expressed in CHO cells by scintillation counting. The assay is classed as cell-based. The gist of the method:
as §4

The target in assay [6] is T5, Adenosine receptor A1 (Homo sapiens, UniProt P30542).
T5 sequence (P30542 whole entry): T1 sequence (whole entry)
Kind of assay: Displacement of [3H]DPCPX from human adenosine A1 receptor expressed in CHO cells by scintillation counting. The assay is classed as cell-based. The gist of the method:
as §1

Assay [7] has as its target T6, Adenosine receptor A3 (Homo sapiens, UniProt P0DMS8).
T6 sequence (P0DMS8 whole entry): T2 sequence (whole entry)
The assay is described as §2. Type of assay: cell-based. The gist of the method: as §3

The target in assay [8] is T6, Adenosine receptor A3. Kind of assay: Antagonist activity at human adenosine A3 receptor expressed in CHO cells assessed as inhibition of CI-IB-MECA-mediated inhibition of cAMP accumulation by competition protein binding assay. Type of assay: functional, cell-based. The gist of the method:
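hA3-CHO cells (1 × 10⁶/assay) preincubated 10 min at 37 °C in buffered saline pH 7.4 with adenosine deaminase (2 IU/ml) and Ro 20-1724. cAMP inhibited by 100 nM Cl-IB-MECA; antagonist 1 nM–1 µM. TCA stop, ether extraction, cAMP by [³H]cAMP/adrenal binding-protein competition. IC50 as mean of four experiments.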

Assay [9] concerns the target T7, Adenosine receptor A3 (Rattus norvegicus) (UniProt P28647).
T7 sequence (whole entry): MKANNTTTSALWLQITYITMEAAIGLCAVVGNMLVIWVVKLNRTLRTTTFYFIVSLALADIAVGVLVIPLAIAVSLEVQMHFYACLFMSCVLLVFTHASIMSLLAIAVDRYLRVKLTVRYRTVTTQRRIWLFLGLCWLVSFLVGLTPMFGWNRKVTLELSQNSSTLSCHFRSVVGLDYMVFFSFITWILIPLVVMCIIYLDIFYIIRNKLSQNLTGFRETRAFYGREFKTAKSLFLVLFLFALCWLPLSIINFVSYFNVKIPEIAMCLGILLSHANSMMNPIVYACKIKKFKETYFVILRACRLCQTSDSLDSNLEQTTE
Nature of the assay: Displacement of [125I]AB-MECA from rat adenosine A3 receptor expressed in HEK293 cells at 1 uM by scintillation counting. The assay is classed as cell-based. The gist of the method:
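rA3-HEK293 membranes (10 µg protein) with 0.5 nM [125I]AB-MECA in Tris-HCl/MgCl2/EDTA buffer pH 7.4; 120 min at 25 °C; GF/B filtration and scintillation counting; percent inhibition at 1 µM test compound.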

T3 sequence (P29274 whole entry): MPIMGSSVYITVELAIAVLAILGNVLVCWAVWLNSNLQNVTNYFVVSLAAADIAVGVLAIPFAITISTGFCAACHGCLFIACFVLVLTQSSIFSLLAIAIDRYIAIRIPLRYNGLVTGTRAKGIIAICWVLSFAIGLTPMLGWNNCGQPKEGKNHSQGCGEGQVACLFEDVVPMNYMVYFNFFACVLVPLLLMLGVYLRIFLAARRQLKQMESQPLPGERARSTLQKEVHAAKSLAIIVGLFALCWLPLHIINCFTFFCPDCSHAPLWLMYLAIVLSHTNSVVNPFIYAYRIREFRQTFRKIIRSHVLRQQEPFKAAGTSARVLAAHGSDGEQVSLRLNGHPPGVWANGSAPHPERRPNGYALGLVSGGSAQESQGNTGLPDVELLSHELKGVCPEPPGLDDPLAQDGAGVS

With `O=C(c1ccc(C(F)(F)F)cc1)N(C(=O)c1ccc(C(F)(F)F)cc1)c1nc2ccccc2c2cn(-c3ccccc3)nc12`, the inhibition in [1] is 17%; in assay [2], 29%; in assay [3], 1%; in assay [4], 1%.
For `O=c1[nH]c2ccccc2c2cn(-c3cccc(C(F)(F)F)c3)nc12`, the inhibition turned out to be 2% in [1], 4% in [2], 5% in [3] and 3% in assay [4].
As for `Nc1nc2ccccc2c2cn(-c3ccc(C(F)(F)F)cc3)nc12`, the inhibition in [1] worked out at 1%; in assay [2], 11%; in assay [3], 1%; in [4], 11%.
Compound `Cc1cccc(-n2cc3c(n2)c(NC(=O)c2ccccc2)nc2ccccc23)c1` returned a Ki in [5] of 2860 nM.
For `Cc1ccc(C(=O)Nc2nc3ccccc3c3cn(-c4ccccc4)nc23)o1`, the Ki in assay [6] was 500 nM; in assay [7], 7.5 nM. Besides, the IC50 in assay [8] was 49 nM. In addition, the inhibition was 10% in assay [3], 5% in [4] and 30% in assay [9].

By inhibition is commonly meant how much of the control response was suppressed. The term Ki denotes the dissociation constant of the complex between target and ligand, obtained from inhibition or displacement. As a reminder, the IC50 is the concentration that gives 50% inhibition.
